The target of assay [1] is Nitric oxide sythases; iNOS & nNOS (Homo sapiens) (UniProt P29475+P35228). The assay can be described thus: Selectivity for nNOS and iNOS, ratio of Ki. Format: protein assay.
Assay [2] can be described thus: Selectivity for nNOS and eNOS, ratio of Ki.
In assay [3] the target is T1, Nitric oxide synthase, inducible (Mus musculus, UniProt P29477).
T1 sequence (P29477 whole entry): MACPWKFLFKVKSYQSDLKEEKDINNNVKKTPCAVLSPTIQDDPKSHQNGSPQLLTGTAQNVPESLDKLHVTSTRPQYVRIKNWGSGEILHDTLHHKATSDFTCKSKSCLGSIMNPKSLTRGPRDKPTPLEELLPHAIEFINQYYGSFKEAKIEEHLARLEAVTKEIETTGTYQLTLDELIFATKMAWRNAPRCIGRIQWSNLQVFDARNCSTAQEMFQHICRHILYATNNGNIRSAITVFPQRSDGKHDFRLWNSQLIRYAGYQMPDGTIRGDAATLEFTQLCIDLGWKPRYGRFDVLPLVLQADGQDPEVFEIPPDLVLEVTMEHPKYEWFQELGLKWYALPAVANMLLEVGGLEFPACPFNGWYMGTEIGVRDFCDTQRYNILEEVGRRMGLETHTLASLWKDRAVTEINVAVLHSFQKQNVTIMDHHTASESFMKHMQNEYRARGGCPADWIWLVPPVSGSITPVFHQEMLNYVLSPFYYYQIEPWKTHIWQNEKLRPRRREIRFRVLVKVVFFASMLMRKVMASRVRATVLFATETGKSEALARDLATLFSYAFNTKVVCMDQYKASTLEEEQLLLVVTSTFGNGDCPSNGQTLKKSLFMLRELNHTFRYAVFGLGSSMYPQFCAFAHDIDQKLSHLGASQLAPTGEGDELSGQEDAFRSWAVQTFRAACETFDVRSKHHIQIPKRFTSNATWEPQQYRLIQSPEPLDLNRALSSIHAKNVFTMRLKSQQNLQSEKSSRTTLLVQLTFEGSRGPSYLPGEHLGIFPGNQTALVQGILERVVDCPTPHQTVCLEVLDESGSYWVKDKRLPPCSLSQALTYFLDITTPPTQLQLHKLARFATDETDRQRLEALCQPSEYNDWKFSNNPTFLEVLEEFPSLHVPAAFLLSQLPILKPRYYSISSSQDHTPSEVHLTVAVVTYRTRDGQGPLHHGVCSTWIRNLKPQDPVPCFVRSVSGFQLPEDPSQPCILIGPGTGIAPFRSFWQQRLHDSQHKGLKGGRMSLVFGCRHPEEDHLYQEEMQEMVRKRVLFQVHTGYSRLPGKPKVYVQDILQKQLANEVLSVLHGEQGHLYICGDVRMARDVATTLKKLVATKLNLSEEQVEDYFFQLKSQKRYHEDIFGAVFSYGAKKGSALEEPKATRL
The assay can be described thus: Inhibition of inducible Nitric Oxide Synthase. The method, boiled down:
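Purified murine macrophage iNOS expressed in recombinant E. coli (500 nmol NO/mg/min at 30 °C). Initial-rate hemoglobin capture assay in 100 mM Hepes pH 7.5 with 10-60 µM L-arginine, 100 µM DTT, 100 µM NADPH, 6.5 µM BH4 and 3 µM oxyhemoglobin, without added calcium/calmodulin. Ki taken from Dixon plots across varied L-arginine and inhibitor concentrations.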

Assay [4] addresses T2, Nitric oxide synthase 3 (Bos taurus, UniProt P29473).
T2 sequence (P29473 whole entry): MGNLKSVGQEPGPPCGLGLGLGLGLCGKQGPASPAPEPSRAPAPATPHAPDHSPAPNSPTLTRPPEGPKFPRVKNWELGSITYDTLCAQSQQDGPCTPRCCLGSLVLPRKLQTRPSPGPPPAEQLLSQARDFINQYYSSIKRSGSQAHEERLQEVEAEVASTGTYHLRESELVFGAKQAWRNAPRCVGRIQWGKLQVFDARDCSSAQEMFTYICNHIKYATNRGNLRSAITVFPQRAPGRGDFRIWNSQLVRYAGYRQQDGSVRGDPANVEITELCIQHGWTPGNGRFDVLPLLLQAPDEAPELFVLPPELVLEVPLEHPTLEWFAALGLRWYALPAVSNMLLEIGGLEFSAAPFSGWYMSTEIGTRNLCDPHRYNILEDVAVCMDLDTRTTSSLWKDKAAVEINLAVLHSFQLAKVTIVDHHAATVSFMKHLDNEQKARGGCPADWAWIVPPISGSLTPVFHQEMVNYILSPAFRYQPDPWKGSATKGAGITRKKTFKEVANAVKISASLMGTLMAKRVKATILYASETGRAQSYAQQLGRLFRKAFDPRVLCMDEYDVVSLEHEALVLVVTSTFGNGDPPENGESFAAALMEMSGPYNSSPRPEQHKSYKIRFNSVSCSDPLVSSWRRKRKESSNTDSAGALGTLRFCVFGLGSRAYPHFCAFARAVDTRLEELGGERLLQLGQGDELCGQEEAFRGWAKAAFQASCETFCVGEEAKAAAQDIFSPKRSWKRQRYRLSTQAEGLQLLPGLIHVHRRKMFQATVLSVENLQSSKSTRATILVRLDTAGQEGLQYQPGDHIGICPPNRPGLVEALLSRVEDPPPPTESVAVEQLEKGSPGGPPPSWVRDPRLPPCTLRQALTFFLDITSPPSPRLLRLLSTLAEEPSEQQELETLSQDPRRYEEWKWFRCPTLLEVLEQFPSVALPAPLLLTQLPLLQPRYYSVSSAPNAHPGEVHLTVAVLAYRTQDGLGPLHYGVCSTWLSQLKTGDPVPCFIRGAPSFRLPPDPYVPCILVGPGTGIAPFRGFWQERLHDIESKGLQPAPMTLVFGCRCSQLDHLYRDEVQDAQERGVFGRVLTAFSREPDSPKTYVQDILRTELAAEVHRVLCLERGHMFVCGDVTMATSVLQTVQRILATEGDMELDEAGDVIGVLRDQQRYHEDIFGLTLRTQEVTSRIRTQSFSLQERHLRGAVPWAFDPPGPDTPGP
The assay can be described thus: Inhibition of endothelial isoform of nitric oxide synthase. The method, boiled down:
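eNOS expressed in E. coli, purified and supplemented with L-arginine and BH4 (235 nmol NO/mg/min at 25 °C). NO formation was followed by oxyhemoglobin capture (80 µM) under initial rates in 50 mM Hepes pH 7.5 with 3-25 µM L-arginine, 100 µM DTT, 10 µM CaCl2, 1 µg/mL calmodulin, 5 µM BH4 and 100 µM NADPH. Ki came from Dixon plots with varied substrate and inhibitor.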

Assay [5] is described as follows: Selectivity for iNOS and eNOS binding, ratio of Ki.

Each structure is given as a SMILES string. pKi: −log10 of the molar value. Where a SMILES comes first, the peptide text is derived from it. [ ]: non-standard residue; d: D form. The star is where a group is joined. dArg(NO2) = N=C(NCCC[C@@H](N)C(=O)O)N[N+](=O)[O-]; Arg(NO2) = N=C(NCCC[C@H](N)C(=O)O)N[N+](=O)[O-]; OBn = c1ccc(CO*)cc1

The values that follow come from ChEMBL document CHEMBL1130132, “Selective inhibition of neuronal nitric oxide synthase by N omega-nitroarginine-and phenylalanine-containing dipeptides and dipeptide esters” (J Med Chem, 1997).

Nitric oxide sythases; iNOS & nNOS (Homo sapiens), sequence (P29475 whole entry, looked up): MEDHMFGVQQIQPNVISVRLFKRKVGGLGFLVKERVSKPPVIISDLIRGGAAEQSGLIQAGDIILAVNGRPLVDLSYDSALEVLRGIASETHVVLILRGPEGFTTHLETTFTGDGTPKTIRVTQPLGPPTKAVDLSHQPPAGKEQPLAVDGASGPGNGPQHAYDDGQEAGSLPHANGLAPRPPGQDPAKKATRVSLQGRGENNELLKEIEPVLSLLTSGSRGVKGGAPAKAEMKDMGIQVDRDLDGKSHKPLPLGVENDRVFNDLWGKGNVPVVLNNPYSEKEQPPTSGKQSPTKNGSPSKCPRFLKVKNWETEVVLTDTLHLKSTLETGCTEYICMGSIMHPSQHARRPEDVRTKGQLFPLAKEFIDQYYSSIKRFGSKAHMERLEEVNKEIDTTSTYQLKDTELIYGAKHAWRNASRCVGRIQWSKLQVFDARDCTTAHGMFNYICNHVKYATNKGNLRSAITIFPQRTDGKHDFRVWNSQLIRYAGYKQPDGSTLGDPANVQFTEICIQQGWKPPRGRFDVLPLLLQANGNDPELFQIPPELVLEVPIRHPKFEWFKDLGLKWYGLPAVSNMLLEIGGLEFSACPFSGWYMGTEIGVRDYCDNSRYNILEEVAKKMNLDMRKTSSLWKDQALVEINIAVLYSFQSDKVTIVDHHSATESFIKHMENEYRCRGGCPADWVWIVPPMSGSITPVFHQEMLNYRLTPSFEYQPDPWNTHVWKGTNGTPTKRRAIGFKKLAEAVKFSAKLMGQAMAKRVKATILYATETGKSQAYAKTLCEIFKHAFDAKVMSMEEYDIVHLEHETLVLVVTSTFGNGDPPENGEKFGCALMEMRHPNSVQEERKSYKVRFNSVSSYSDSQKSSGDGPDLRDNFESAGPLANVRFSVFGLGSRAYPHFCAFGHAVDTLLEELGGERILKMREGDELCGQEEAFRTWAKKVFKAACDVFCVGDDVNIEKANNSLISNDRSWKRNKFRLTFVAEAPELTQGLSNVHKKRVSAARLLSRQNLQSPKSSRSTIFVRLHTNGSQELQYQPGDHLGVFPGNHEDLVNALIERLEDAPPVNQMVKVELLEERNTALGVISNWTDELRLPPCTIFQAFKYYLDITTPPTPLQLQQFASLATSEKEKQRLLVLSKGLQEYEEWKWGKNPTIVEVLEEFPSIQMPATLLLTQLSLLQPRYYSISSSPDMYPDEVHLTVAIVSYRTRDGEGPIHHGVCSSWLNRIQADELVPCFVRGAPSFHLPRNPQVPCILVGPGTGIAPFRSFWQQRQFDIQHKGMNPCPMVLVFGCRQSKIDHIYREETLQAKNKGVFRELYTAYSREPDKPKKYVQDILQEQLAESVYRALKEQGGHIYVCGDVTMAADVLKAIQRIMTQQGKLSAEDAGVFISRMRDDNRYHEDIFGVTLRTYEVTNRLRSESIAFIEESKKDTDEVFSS
Nitric oxide sythases; iNOS & nNOS (Homo sapiens), sequence (P35228 whole entry, looked up): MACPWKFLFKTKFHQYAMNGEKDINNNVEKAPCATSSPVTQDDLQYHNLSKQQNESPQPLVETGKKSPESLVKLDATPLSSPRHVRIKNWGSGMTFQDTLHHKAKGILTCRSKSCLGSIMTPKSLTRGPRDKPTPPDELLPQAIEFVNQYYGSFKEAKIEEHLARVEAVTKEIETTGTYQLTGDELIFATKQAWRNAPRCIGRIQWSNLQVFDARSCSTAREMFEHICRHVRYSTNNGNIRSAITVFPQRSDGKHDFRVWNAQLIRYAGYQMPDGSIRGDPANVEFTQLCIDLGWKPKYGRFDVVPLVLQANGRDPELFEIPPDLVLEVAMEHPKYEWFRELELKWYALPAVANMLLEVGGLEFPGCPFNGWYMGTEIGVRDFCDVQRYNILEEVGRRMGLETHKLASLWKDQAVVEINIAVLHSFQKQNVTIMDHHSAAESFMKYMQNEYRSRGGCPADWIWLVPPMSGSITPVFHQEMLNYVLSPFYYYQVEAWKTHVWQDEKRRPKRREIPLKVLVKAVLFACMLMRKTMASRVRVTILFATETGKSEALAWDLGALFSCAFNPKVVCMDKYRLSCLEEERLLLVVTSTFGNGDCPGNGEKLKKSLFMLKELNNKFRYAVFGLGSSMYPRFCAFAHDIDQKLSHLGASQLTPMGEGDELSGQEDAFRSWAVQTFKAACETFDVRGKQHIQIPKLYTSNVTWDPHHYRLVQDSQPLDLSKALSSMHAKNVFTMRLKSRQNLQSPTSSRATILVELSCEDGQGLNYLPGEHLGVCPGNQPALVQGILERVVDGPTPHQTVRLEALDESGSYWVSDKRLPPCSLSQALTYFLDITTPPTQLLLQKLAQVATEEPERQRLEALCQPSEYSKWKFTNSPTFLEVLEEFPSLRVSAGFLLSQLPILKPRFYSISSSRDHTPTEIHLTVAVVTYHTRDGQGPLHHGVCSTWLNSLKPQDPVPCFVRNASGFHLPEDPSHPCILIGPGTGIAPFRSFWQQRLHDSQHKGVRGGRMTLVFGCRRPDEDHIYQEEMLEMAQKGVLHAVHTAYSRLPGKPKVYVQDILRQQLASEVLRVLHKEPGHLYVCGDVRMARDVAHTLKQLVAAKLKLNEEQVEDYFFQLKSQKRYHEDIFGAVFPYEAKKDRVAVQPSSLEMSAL

One may read the pKi as the negative decadic logarithm of the Ki, by convention in mol/L. Higher therefore signals a low Ki. With `N/C(=N\CCC[C@H](NC(=O)[C@@H](N)Cc1ccccc1)C(=O)OCc1ccccc1)N[N+](=O)[O-]` (H-Phe-[Arg(NO2)]-OBn), the results for the Selectivity in assay [1], in assay [2] and in assay [5] were 0.41, 2.3 and 5.6, respectively. For the same compound, the negative logarithm of the Ki (pKi) is 4.35 in assay [3] and 3.60 in assay [4].

For the compound `COC(=O)[C@@H](Cc1ccccc1)NC(=O)[C@H](N)CCCNC(=N)N[N+](=O)[O-]`, the negative-log Ki (pKi) was 2.19 in assay [3] and 3.43 in assay [4].

For `COC(=O)[C@@H](CCCNC(=N)N[N+](=O)[O-])NC(=O)[C@H](N)Cc1ccccc1` [listing 1 of 2 here], the figures for the negative-log Ki (pKi) in assay [3] and in assay [4] were 2.44 and 5.30, respectively.

In the case of `N/C(=N\CCC[C@@H](NC(=O)[C@H](N)Cc1ccccc1)C(=O)O)N[N+](=O)[O-]` (H-[dF]-[dArg(NO2)]-OH), the Selectivity amounted to 800 in assay [1], 5.3 in assay [2] and 0.0066 in assay [5]. Besides, the pKi is 1.87 in assay [3] and 4.05 in assay [4].

As to `N/C(=N\CCC[C@H](NC(=O)[C@@H](N)Cc1ccccc1)C(=O)O)N[N+](=O)[O-]` (H-Phe-[Arg(NO2)]-OH), the Selectivity in assay [1] was determined as 0.66; in assay [2], 3.5; in assay [5] it was 5.3.

With `COC(=O)[C@H](CCC/N=C(\N)N[N+](=O)[O-])NC(=O)[C@@H](N)Cc1ccccc1`, the Selectivity in assay [1] was determined as 0.55; in assay [2] it was 3.6; in assay [5] it was 6.6. Also, the negative logarithm of the Ki (pKi) in assay [3] is 3.69; in assay [4], 2.87.

For the compound `COC(=O)[C@@H](CCCNC(=N)N[N+](=O)[O-])NC(=O)[C@H](N)Cc1ccccc1` [listing 2 of 2 here], the pKi was 2.92 in assay [3] and 2.07 in assay [4].

As to `COC(=O)[C@H](Cc1ccccc1)NC(=O)[C@@H](N)CCC/N=C(\N)N[N+](=O)[O-]`, the pKi in assay [3] is 4.35; in assay [4], 3.40.

Consider `COC(=O)[C@@H](CCC/N=C(\N)N[N+](=O)[O-])NC(=O)[C@@H](N)Cc1ccccc1`, for which the Selectivity in assay [1] amounted to 83.3; in assay [2], 1.7; in assay [5], 0.02. Besides, the pKi was 2.12 in assay [3] and 3.82 in assay [4].

Consider `COC(=O)[C@@H](Cc1ccccc1)NC(=O)[C@@H](N)CCC/N=C(\N)N[N+](=O)[O-]`, for which the Selectivity is 1.1 in assay [1], 5.7 in assay [2] and 5.3 in assay [5]. Further, the pKi is 4.00 in assay [3] and 3.28 in assay [4].

For `COC(=O)[C@@H](Cc1ccccc1)NC(=O)[C@H](N)CCC/N=C(\N)N[N+](=O)[O-]`, the Selectivity was 43.3 in assay [1], 2.5 in assay [2] and 0.058 in assay [5].

In the case of `N/C(=N\CCC[C@H](N)C(=O)N[C@@H](Cc1ccccc1)C(=O)O)N[N+](=O)[O-]`, the Selectivity turned out to be 8.9 in assay [1], 21.9 in assay [2] and 2.5 in assay [5]. Besides, the pKi in assay [3] is 3.80; in assay [4], 3.40.

On to `N/C(=N\CCC[C@H](N)C(=O)N[C@@H](Cc1ccccc1)C(=O)OCc1ccccc1)N[N+](=O)[O-]`, for which the Selectivity in assay [1] is 0.33; in assay [2], 2.3; in assay [5], 6.9. The pKi in assay [3] was 4.74; in assay [4], 3.90.

On to `N=C(NCCC[C@H](NC(=O)[C@@H](N)Cc1ccccc1)C(=O)O)N[N+](=O)[O-]` (H-Phe-[Arg(NO2)]-OH), for which the pKi was 4.03 in assay [3] and 3.31 in assay [4].
